Compound activity (PubChem BioAssay)
KCNQ1 block: blocks the human KCNQ1 potassium channel; AID 2642; P51787; B-score at 10 µM; 1.3% of 310,000 active; CHO-K1 KCNQ1, FluxOR thallium flux fluorescence; active compounds read high;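 active = compounds whose thallium flux B-score, printed positive for inhibition, exceeds three library SD while starting fluorescence stays within three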;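 also: channel opened by potassium depolarization with thallium stimulus after 20 min compound exposure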
Kir21 inh: blocks the mouse Kir2.1 inward-rectifier potassium channel. HEK293-Kir2.1, FluxOR thallium flux fluorescence; active compounds read low. 0.85% of 310,000 active. B-score at 10 µM. P35561;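 active = fluorescence ratio B-score at or below minus 3 SD of library scores, with starting-brightness B-score within 2 SD, cut at about -4.2 in these data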;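 also: channel flux triggered by added potassium and thallium sulfate stimulus; B-score of peak minus minimum fluorescence over baseline after thallium stimulus; more negative B-score means stronger Kir2.1 block with less thallium influx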
KCNK3 block: human KCNK3 channel inhibition, primary screen. O14649. CHO-KCNK3 thallium flux, FluxOR fluorescence; active compounds read low. B-score at 10 µM. 0.84% of 340,000 active. AID 602410;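 active = B-score under library mean minus 4 SD, starting fluorescence ratio at most library mean plus 5 SD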;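 also: more negative B-score means stronger inhibition of thallium flux through KCNK3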
Target sequence (O14649 whole entry, looked up): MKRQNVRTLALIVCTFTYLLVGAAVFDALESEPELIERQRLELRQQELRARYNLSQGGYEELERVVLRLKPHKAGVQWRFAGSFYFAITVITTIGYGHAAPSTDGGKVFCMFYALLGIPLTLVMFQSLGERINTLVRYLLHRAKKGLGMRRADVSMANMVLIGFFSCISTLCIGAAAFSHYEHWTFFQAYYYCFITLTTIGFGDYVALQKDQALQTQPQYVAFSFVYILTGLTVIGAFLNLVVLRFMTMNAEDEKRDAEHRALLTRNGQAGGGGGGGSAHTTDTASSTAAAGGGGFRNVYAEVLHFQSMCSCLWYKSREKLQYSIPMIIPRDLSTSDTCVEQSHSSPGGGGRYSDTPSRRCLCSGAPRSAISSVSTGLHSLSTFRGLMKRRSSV
KCNQ1 act: human KCNQ1 channel potentiation or activation; P51787; CHO-K1 KCNQ1, thallium flux FluxOR fluorescence; active compounds read high; B-score at 10 µM; 0.35% of 310,000 active; AID 2648;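 active = fluorescence ratio B-score, a plate-corrected score, at least three library SD, with initial intensity B-score within 5 SD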
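System: Stable KCNQ1 CHO-K1 line | Incubation: 90 min dye loading and 20 min compound exposure, both at room temperature | Measure: Ratio B score | Medium: Assay buffer for compound exposure, DMSO matched across wells | Compound dosing: Single-concentration screen | Probe or stimulus: K+/Tl+ depolarizing stimulus | Measured by: Kinetic FluxOR fluorescence, 10 s baseline plus 110 s post-stimulus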
KCNK9 block: blocks the human KCNK9 two-pore domain potassium channel; HEK293 KCNK9, FluxOR thallium flux fluorescence; active compounds read low; B-score at 10 µM; 1.2% of 310,000 active; AID 488922;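 active = ratio B-score over 3 SD below the library mean, with starting fluorescence within 5 SD of its mean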;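 also: negative B-score means less thallium flux so channel inhibition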
hERG protect: shields human hERG channel from block by proarrhythmic agents. Q12809. CHO-hERG, FluxOR thallium flux, dofetilide IC70 present. activation (rescue from dofetilide block), less the hit threshold, % at 10 µM. 0.51% of 310,000 active. AID 1511;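 active = activation above the mean of controls blocked by dofetilide plus 5 SD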;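 also: thallium influx through hERG after potassium depolarization seen as dye fluorescence rise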
KCNK9 block conf: confirmation of human KCNK9 potassium channel inhibitors; AID 492992; shares compounds with KCNK9 block; inhibition, % at 10 µM; 43% of 4,900 active; HEK293 KCNK9 cells, FluxOR thallium flux fluorescence;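 active = thallium signal inhibited by more than 5 SD of the compound-free buffer control wells, on both duplicate plates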;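 also: 0% = assay buffer control wells without compound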
Kir21 sel: mouse Kir2.1 off-target activity of KCNK9 modulators. 4% of 4,900 active. shares compounds with KCNK9 block. AID 492993. Kir2.1 cells, FluxOR thallium flux fluorescence. inhibition, % at 10 µM;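 active = thallium signal drop more than 5 SD beyond the mean of the no-compound control wells, seen in both duplicate plates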;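 also: signal is fluorescence rise after thallium addition divided by baseline fluorescence; plate controls were assay buffer only for no effect and full block by chlorpromazine control for full effect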
KCNK9 uninduced: second check of KCNK9 modulator effects in non-induced HEK293 cells. shares compounds with KCNK9 block. FluxOR thallium flux. inhibition, % at 10 µM. 40% of 4,900 active. AID 492997;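 active = thallium signal drop beyond 5 SD of the untreated control mean, on both duplicate plates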;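 also: plate controls were buffer only IC0 wells for no effect and SID17386958 at its maximal inhibitory level for full effect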
* hit, by the source's call. Only some compounds are listed: those with a hit (about 3.7% of all), similar ones and a draw of the others.

What do the screens show for `N#C/C(=C\c1cn[nH]c1-c1ccc(Cl)cc1)C(=O)NC1CC1`?
KCNQ1 block: inactive; Kir21 inh: -0.12; KCNK3 block: inactive; KCNQ1 act: inactive; KCNK9 block: inactive; hERG protect: -11.7

What do the screens show for `COc1cc(/C=N/NC(=O)c2cc(C)oc2C)ccc1OCc1ccccc1`?
KCNQ1 block: inactive; Kir21 inh: -0.01; KCNK3 block: inactive; KCNQ1 act: inactive; KCNK9 block: inactive; hERG protect: -9.1

Results for S=C(NCCCc1ccccc1)Nc1ccccc1 ?
KCNQ1 block: inactive; Kir21 inh: -1.57; KCNK3 block: inactive; KCNQ1 act: inactive; KCNK9 block: inactive; hERG protect: -5.1

What do the screens show for `C=C(C)c1cccc(C(C)(C)NC(=O)N2CCC(C(N)=O)CC2)c1`?
KCNQ1 block: inactive; Kir21 inh: 0.75; KCNK3 block: inactive; KCNQ1 act: inactive; KCNK9 block: inactive; hERG protect: -3.0

How did Fc1cccc(Cl)c1CSc1ccc(-c2cccnc2)nn1 do in these assays?
KCNQ1 block: inactive; Kir21 inh: -0.28; KCNK3 block: inactive; KCNQ1 act: inactive; KCNK9 block: -10.7*; hERG protect: -8.3; KCNK9 block conf: 33.0%*; Kir21 sel: inactive; KCNK9 uninduced: inactive

Results for CCn1ncc(/C=N\NC(=O)c2ccc3c(c2)c(C)c(C)n3Cc2ccccc2)c1C ?
KCNQ1 block: inactive; Kir21 inh: -1.64; KCNK3 block: inactive; KCNQ1 act: inactive; KCNK9 block: -17.5*; hERG protect: 0.1; KCNK9 block conf: 59.5%*; Kir21 sel: inactive; KCNK9 uninduced: 29.5%*

How did CCOC(=O)C1CSC2(CCC(c3ccccc3)CC2)N1 (stereo not drawn) do in these assays?
KCNQ1 block: inactive; Kir21 inh: -2.43; KCNK3 block: inactive; KCNQ1 act: inactive; KCNK9 block: inactive; hERG protect: -10.8; KCNK9 block conf: inactive; Kir21 sel: inactive; KCNK9 uninduced: inactive

How did COc1ccc(OC)c(Nc2ncnc3sc(-c4ccccc4)cc23)c1 do in these assays?
KCNQ1 block: inactive; Kir21 inh: -0.05; KCNK3 block: inactive; KCNQ1 act: inactive; KCNK9 block: -10.9*; hERG protect: -8.6; KCNK9 block conf: inactive; Kir21 sel: inactive; KCNK9 uninduced: 31.5%*

What do the screens show for `COc1ccc(Cl)cc1NC(=O)CCNS(=O)(=O)c1cccc2nonc12`?
KCNQ1 block: inactive; Kir21 inh: -1.19; KCNK3 block: inactive; KCNQ1 act: inactive; KCNK9 block: inactive; hERG protect: -4.2

Results for O=S(=O)(Nc1cc(Cl)ccc1N1CCCCC1)c1cccs1 ?
KCNQ1 block: inactive; Kir21 inh: -2.55; KCNK3 block: inactive; KCNQ1 act: inactive; KCNK9 block: -14.9*; hERG protect: -11.5; KCNK9 block conf: 65.0%*; Kir21 sel: inactive; KCNK9 uninduced: inactive

Results for Oc1ccc(-c2nc3c4c(ncn3n2)-c2ccccc2CC42CCCC2)cc1 ?
KCNQ1 block: inactive; Kir21 inh: -0.84; KCNK3 block: inactive; KCNQ1 act: inactive; KCNK9 block: -9.02*; hERG protect: -7.0; KCNK9 block conf: 36.5%*; Kir21 sel: inactive; KCNK9 uninduced: 35.0%*

How did COc1ccc(/C=C2\SC(=O)N(CCNC(=O)C3=COCCO3)C2=O)cc1 do in these assays?
KCNQ1 block: inactive; Kir21 inh: 0.18; KCNK3 block: inactive; KCNQ1 act: inactive; KCNK9 block: inactive; hERG protect: -15.0

How did COc1ccc2c(c1)CCC/C2=N/OC(=O)c1ccccc1OC do in these assays?
KCNQ1 block: inactive; Kir21 inh: 0.37; KCNK3 block: inactive; KCNQ1 act: inactive; KCNK9 block: -12.4*; hERG protect: -9.8; KCNK9 block conf: 62.5%*; Kir21 sel: inactive; KCNK9 uninduced: inactive

Results for Cc1noc(C)c1NC(=O)N(C)C[C@H]1Oc2ccc(NC(=O)C3CC3)cc2C(=O)N([C@H](C)CO)C[C@@H]1C ?
KCNK3 block: inactive

What do the screens show for `Cc1cc(C)n(-c2nc3ccccc3nc2N2CCCCCC2)n1`?
KCNQ1 block: inactive; Kir21 inh: -1.96; KCNK3 block: inactive; KCNQ1 act: inactive; KCNK9 block: -9.91*; hERG protect: -7.2; KCNK9 block conf: 33.0%*; Kir21 sel: inactive; KCNK9 uninduced: 40.0%*

How did CC1CCc2c(sc3nc(CSc4nnnn4C)[nH]c(=O)c23)C1 (stereo not drawn) do in these assays?
KCNQ1 block: inactive; Kir21 inh: 0.76; KCNK3 block: inactive; KCNQ1 act: inactive; KCNK9 block: inactive; hERG protect: -19.3

How did CC(C)Cn1c(SCC(=O)Nc2cccnc2Cl)nnc1-c1ccco1 do in these assays?
KCNK3 block: inactive

What do the screens show for `CCCSc1nc(=S)n(Cc2ccccc2)c(C)c1C(C)=O`?
KCNQ1 block: inactive; Kir21 inh: 1.46; KCNK3 block: inactive; KCNQ1 act: inactive; KCNK9 block: -13.2*; hERG protect: -4.5; KCNK9 block conf: 66.5%*; Kir21 sel: inactive; KCNK9 uninduced: inactive

What do the screens show for `Cc1cc(C2N=C(N)Nc3nc4ccccc4n32)c(C)n1-c1ccccc1Cl` (stereo not drawn)?
KCNQ1 block: inactive; Kir21 inh: -0.19; KCNK3 block: inactive; KCNQ1 act: inactive; KCNK9 block: -8.69*; hERG protect: -11.4; KCNK9 block conf: 52.0%*; Kir21 sel: inactive; KCNK9 uninduced: 39.0%*

What do the screens show for `Cc1ccc(S(=O)(=O)N(CC(=O)N/N=C/c2ccco2)Cc2ccccc2)cc1`?
KCNQ1 block: inactive; Kir21 inh: 1.27; KCNK3 block: inactive; KCNQ1 act: inactive; KCNK9 block: inactive; hERG protect: -13.3

How did Cc1ccccc1CN1CCN(S(=O)(=O)c2cccc3nsnc23)CC1 do in these assays?
KCNQ1 block: inactive; Kir21 inh: 1.12; KCNK3 block: inactive; KCNQ1 act: inactive; KCNK9 block: inactive; hERG protect: -6.4; KCNK9 block conf: inactive; Kir21 sel: inactive; KCNK9 uninduced: inactive
